This note sets out measurements from ChEMBL document CHEMBL5223168, “Using Imidazo[2,1-b][1,3,4]thiadiazol Skeleton to Design and Synthesize Novel MNK Inhibitors” (ACS Med Chem Lett, 2023).

The source made the active and inactive calls. No cut-off for these calls is given here. Bounds are passed on as bounds.

The subject of data set [1] is A549. The data set is described as follows: Antiproliferative activity against human A549 cells assessed as reduction in cell viability at 5 uM incubated upto 6 days by trypan blue assay. It is filed as functional, cell-based. The note with it: time <= 6.0 day. Summed up: (§1)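 A549 or MDA-MB-231 cells cultured with 5 μM compound for up to 6 days; cell number counted over time; p-eIF4E followed by immunoblot up to 96 h.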

For the next data set, the system named is MDA-MB-231. The data set is described as follows: Antiproliferative activity against human MDA-MB-231 cells assessed as reduction in cell viability at 5 uM incubated upto 6 days by trypan blue assay. The note with it: time <= 6.0 day. It is filed as functional, cell-based. The method in brief:
as §1

Data set [2] deals with A549. The data set is described as follows: Induction of cell cycle arrest in human A549 cells assessed as accumulation of cells at G2/M phase at 5 uM incubated for 16 hrs by propidium iodide staining based flow cytometry (Rvb=11.8%). The data set is classed as functional.
Data set [3] has as its system A549. The data set is described as follows: Induction of cell cycle arrest in human A549 cells assessed as accumulation of cells at G0/G1 phase at 5 uM incubated for 20 hrs by propidium iodide staining based flow cytometry (Rvb=70.9%). It is filed as functional. (Flow cytometry measures light scatter and fluorescence of single cells or particles in a stream.)
Data set [4] can be described thus: Toxicity in BALB/C nude mouse xenografted with human A549 cells assessed as body weight loss at 75 to 150 mg/kg, po QD for 14 days. Particulars: in vivo, 336 h, dose 75-150 mg/kg, time 14 day. The data set is classed as organism-based. Summed up:
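A549 xenografts in nude mice dosed orally once daily at 75 or 150 mg/kg for 14 days; body weight monitored for tolerability, irinotecan 3 mg/kg as positive control group.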
On the technique in general: A xenograft is tissue or cells of one species grown in another, often human tumour cells in immunodeficient mice.

For data set [5], the system named is MAP kinase-interacting kinase MNK1/2 (Homo sapiens). The data set is described as follows: Inhibition of MNK in human PC-3 cells assessed as inhibition of eIF4E phosphorylation at 3 uM incubated for 2 hrs by Western blot analysis.
Data set [6] shares this test system. The data set is described as follows: Inhibition of MNK in human A549 cells assessed as inhibition of eIF4E phosphorylation at 3 uM incubated for 2 hrs by Western blot analysis.

`CN1CCN(C(=O)c2ccc(-c3nn4c(-c5ccc(C#N)cc5)cnc4s3)cc2)CC1`: the result in the data set with A549 [1] and in the data set with MDA-MB-231 was Active. For the same molecule, the Activity is 5.2% in the data set on A549 [2], 91.4% with A549 [3] and less than 10% in data set [4]. The inhibition result in data set [5] and in data set [6] was “Active” each time.
